Measured values reported in ChEMBL document CHEMBL1159045, “Design and pharmacophore modeling of biaryl methyl eugenol analogs as breast cancer invasion inhibitors” (Bioorg Med Chem, 2010).

Assays:
MCF7 = assay: Cytotoxicity against human MCF7 cells at 10 to 50 uM after 75 hrs by MTT assay; format: cell-based; settings: mcf7, 72 h, in the assay text read “72 hrs” for “75 hrs”
Outline: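 MCF-7 seeded at 12,000 cells/well and stabilized 24 h at 37 °C, 5% CO2. Treated in triplicate for 72 h at 37 °C, 5% CO2, 85% humidity. MTT (2.5 mg/mL) added for 4 h, then formazan dissolved in isopropanol overnight at rt in the dark. OD read at 570 nm against a cell-free blank; cell number from calibration curve. Colchicine positive control, DMSO vehicle.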

MDA-MB-231 [1] = assay: Cytotoxicity against human MDA-MB-231 cells at 10 to 50 uM after 75 hrs by MTT assay; format: cell-based; settings: mda-mb-231, 72 h, in the assay text read “72 hrs” for “75 hrs”
Outline: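 MDA-MB-231 seeded at 15,000 cells/well and stabilized 24 h at 37 °C, 5% CO2. Triplicate doses applied for 72 h at 37 °C, 5% CO2, 85% humidity. MTT (2.5 mg/mL) added for 4 h, then formazan dissolved overnight at rt in the dark with detergent reagent. OD at 570 nm against a cell-free blank; cells/well from calibration curve. Colchicine positive control, DMSO vehicle.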

MDA-MB-231 [2] = assay: Antiinvasive activity in human MDA-MB-231 cells by BME cell invasion assay; format: functional, cell-based
Outline: (§1)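 Cultrex 96-well BME invasion kit, Boyden-type chamber with 8 µm PET membrane coated with basement membrane extract; MDA-MB-231 cells exposed to 1–4 μM for 24 h, 10% FBS as chemoattractant in the lower chamber. Invaded cells labelled with calcein-AM and read at ex 485/em 520 nm. RFU converted to cell number by standard curve. % invasion = cells through BME / cells migrating through uncoated membrane. Colchicine as positive control, DMSO vehicle.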

MDA-MB-231 [3] = assay: Antiinvasive activity in human MDA-MB-231 cells assessed as cell invasion at 4 uM by BME cell invasion assay; format: functional; outline: as §1
MDA-MB-231 [4] = assay: Antiinvasive activity in human MDA-MB-231 cells assessed as cell invasion at 2 uM by BME cell invasion assay; format: functional; outline: as §1

SMILES	Activity (MCF7)	Activity (MDA-MB-231 [1])	Activity (MDA-MB-231 [2])	Activity (MDA-MB-231 [3]) [%]	Activity (MDA-MB-231 [4]) [%]
COc1ccc(C/C=C\c2ccccc2OC(C)=O)cc1OC	Non-toxic	Non-toxic	Dose-dependent effect	9	–
COc1ccc(C(=O)CCc2cc(OC)c(OC)c(OC)c2)cc1OC	–	Non-toxic	Dose-dependent effect	–	–
COc1ccccc1C/C=C/c1ccc(OC)c(OC)c1	–	Non-toxic	Dose-dependent effect	–	–
COc1ccc(C/C=C/c2c(C)cccc2C)cc1OC	–	Non-toxic	Dose-dependent effect	–	–
COc1ccc(/C=C/Cc2cc(OC)c(OC)c(OC)c2)cc1OC	–	Non-toxic	Dose-dependent effect	11	–
COc1ccc(C(=O)/C=C/c2cc(OC)c(OC)c(OC)c2)cc1OC	–	Non-toxic	Dose-dependent effect	–	8.5
COc1ccc(C/C=C/c2ccc(OC)c(OC)c2)cc1	–	Non-toxic	Dose-dependent effect	–	–
C=C(Cc1ccc(OC)c(OC)c1)c1cc(OC)c(OC)c(OC)c1	–	Non-toxic	Dose-dependent effect	–	–
C=C(Cc1ccc(OC)c(OC)c1)c1ccc(OC)cc1	–	Non-toxic	Dose-dependent effect	–	–
COc1ccc(/C=C\Cc2c(C)cccc2C)cc1OC	–	Non-toxic	Dose-dependent effect	–	–
COc1ccc(/C=C/Cc2ccccc2OC(C)=O)cc1OC	Non-toxic	Non-toxic	Dose-dependent effect	–	–
COc1ccc(/C=C/Cc2ccc(OC)c(OC)c2)cc1	–	Non-toxic	Dose-dependent effect	13.7	–
COc1cc2c(c(OC)c1OC)-c1ccc(OC)c(=O)cc1[C@@H](NC(C)=O)CC2 [COLCHICINE]	–	–	–	8.9	–
COc1ccc(C/C=C/c2cc(OC)c(OC)c(OC)c2)cc1OC	–	Non-toxic	Dose-dependent effect	–	–
C=C(Cc1ccc(OC)c(OC)c1)c1ccccc1OC(C)=O	Non-toxic	Non-toxic	Dose-dependent effect	–	–
